Bioassay records (PubChem)
The list is not random: actives were taken first. Their share in the collection is about 4.8%.
697 NFkB inh: inhibitors of the PMA/ionomycin-induced NF-kB reporter in 697 B cells. inhibition, % at 4 µM. hit rate 0.33% among 330,000. AID 435022. 697 B-cell NF-kB luciferase reporter, 16 h; in the data active means inhibition above about 35%
HSF-1 act: increases HSF-1 driven luciferase reporter signal; activation, % at 9 µM; NIH3T3-HGL HSF-1 luciferase reporter, MG132, 8 h; 100% = twice DMSO control signal; hit rate 1.7% among 300,000;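 active means mean replicate activation of at least 50% with a set share of replicates each reaching 50%; inconclusive means only one of those two conditions met; inactive means mean below 50% and too few replicates reaching it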
HSF1 inhib: HSF1 inhibition; activity change, negative = inhibition, % at 7.5 µM (by protocol); NIH3T3-HGL HSE-luciferase, MG132-induced, luminescence 8 h; active compounds read low; hit rate 0.77% among 300,000;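 active means more than half of replicate wells show activity change below -50%, luminescence cut by over half; inconclusive means some wells, but at most half, below -50%; inactive means no replicate well below -50%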;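 further: luciferase reports HSF-1 transcriptional activity via heat shock element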
Jurkat NFkB inh: inhibitors of the PMA/ionomycin-induced NF-kB reporter in Jurkat cells; PMA/ionomycin-induced NF-kB luciferase reporter, luminescence; inhibition, % at 4 µM; hit rate 0.53% among 330,000; in the data active means inhibition above about 50%
GPR7 antagonist: antagonists of human GPR7 (neuropeptides B/W receptor 1); AID 1861; hit rate 1.1% among 290,000; GPR7-expressing cells, fluorescence antagonist assay; inhibition, % at 4.4 µM; in the data active means inhibition above about 16%, passing the limit was not always enough;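 further: cells stimulated with the agonist NPW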
Target sequence (P48145 whole entry, looked up): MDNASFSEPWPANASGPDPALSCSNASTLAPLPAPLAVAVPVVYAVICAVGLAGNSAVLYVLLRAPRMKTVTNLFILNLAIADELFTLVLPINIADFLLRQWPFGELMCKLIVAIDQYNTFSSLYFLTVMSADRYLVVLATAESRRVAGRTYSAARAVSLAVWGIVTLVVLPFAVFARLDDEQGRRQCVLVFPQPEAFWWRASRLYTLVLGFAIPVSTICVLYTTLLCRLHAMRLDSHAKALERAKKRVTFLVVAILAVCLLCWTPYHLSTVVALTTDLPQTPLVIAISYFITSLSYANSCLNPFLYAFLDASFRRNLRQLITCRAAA
T cruzi repl: blocks replication of Trypanosoma cruzi; T. cruzi beta-gal in NIH3T3, luminescence, 90 h; inhibition, % (test concentration not listed); hit rate 1.4% among 300,000; AID 1885;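 active means mean inhibition across valid replicates above about 55%, limit read from the data; inconclusive means mean below that limit but half or more replicates reach it; inactive means mean below it, under half of replicates reach it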;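 further: signal also drops with host cell toxicity which is not excluded here; higher percent means less beta-gal luminescence so fewer parasites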
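System: Mouse NIH/3T3 fibroblasts infected with β-gal-expressing T. cruzi Tulahuen C4 | Quantity: NIH/3T3 cells, 5,000 per well | Reagent: 5000 reporter trypomastigotes per well | Dosing: Compound pinned at 50 nL/well, DMSO | Schedule: 3 h host attachment, then at least 90 h co-culture | Detection: GalScreen luminescence, 60 min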
Large screens that a line does not name were inactive.

Cn1c(=O)oc2cc(S(=O)(=O)Nc3ccc4c(c3)OCCO4)ccc21	none
CCOCCOC(=O)Cn1cnc2scc(-c3ccc(C)cc3)c2c1=O	none
CC(=O)c1ccc(-c2ccc(C(=O)N(C)c3c(N)n(Cc4ccccc4)c(=O)[nH]c3=O)o2)cc1	none (no result: GPR7 antagonist)
O=C(Nc1ncc(Cc2cccc(Cl)c2)s1)C1CCCO1 (stereo not given)	none
CCN1CCCC1CNC(=O)c1ccc(Sc2ccc(F)cc2)c([N+](=O)[O-])c1 (stereo not given)	T cruzi repl 62
CCCCN(CCCC)CCNC(=O)c1cn(CC)c2ccc(S(=O)(=O)N3CCCC3)cc2c1=O	none
Cc1cccc(OCCCc2c(C)n[nH]c2C)c1	none
Cc1nc(-c2cccc(NC(=O)c3ccc(-n4nccc4C)cc3)c2)cs1	none (no result: HSF-1 act, HSF1 inhib, GPR7 antagonist, T cruzi repl)
CC(C)CC(C(=O)Nc1cccc(O)c1)N1C(=O)c2ccccc2C1=O (stereo not given)	HSF1 inhib -59
Cc1c(C)c(C)c(S(=O)(=O)N2CCNCC2)c(C)c1C	none
CCOC(=O)C1CCN(S(=O)(=O)c2ccc3[nH]c(=O)ccc3c2)CC1	none
CCn1c(C)c(/C=N/Nc2nc3ccccc3s2)c2ccccc21	HSF-1 act 53, T cruzi repl 69
CCN(Cc1ccccc1)C(=O)C1CCN(S(=O)(=O)c2ccc3c(c2)OCCO3)CC1	none
Cc1cccc(N(C)S(=O)(=O)c2ccc(-c3cc(C)no3)s2)c1	none
COC(=O)C1(O)CC(CC(C)C)=NN1C(=O)c1ccccc1 (stereo not given)	HSF-1 act 148.3
CCn1c2ccccc2c2cc(NC(=O)COc3ccccc3OC)ccc21	none
CC(=O)NCCC(=O)N(Cc1ccccc1)c1nc2c(C)cccc2s1	none
CCOc1ccc2nc(NC(=O)C3CCCN(S(=O)(=O)c4cccs4)C3)sc2c1 (stereo not given)	T cruzi repl 61
Cc1ccc(CN2CCC(c3cc(-c4ccc(Cl)cc4)n[nH]3)CC2)cc1	none
CCCCOc1ccc(N=Cc2ccc[nH]2)cc1	HSF1 inhib -68
NC(=O)c1c(NC(=O)COC(=O)c2ccc(O)c(Cl)c2)sc2c1CCCC2	none (no result: HSF-1 act, HSF1 inhib, GPR7 antagonist, T cruzi repl)
COc1ccc(CN2CCC(N(CCc3ccccc3)Cc3ccccc3)CC2)c(OC)c1	T cruzi repl 60.5
COc1ccc(CN2CCCC(CNC(=O)c3ccc(F)cc3)C2)c(C)c1C (stereo not given)	T cruzi repl 70.6
O=C(NC(=O)c1c(Cl)cccc1Cl)Nc1ccc(Oc2cccnc2)nc1	none (no result: HSF-1 act, HSF1 inhib, T cruzi repl)
Cc1ccc2c(C)c(C(=O)NCCN3CCOC3=O)oc2c1C	none
CCOC(=O)N1CCN(C(=O)CN(C2CCCCC2)S(=O)(=O)c2c(C)cc(C)cc2C)CC1	none
Cc1noc(/C=C/N(C)C)c1S(=O)(=O)N1CCN(c2ccc(F)cc2)CC1	HSF1 inhib -62
CCCCCN1C(=O)Cn2c(nc3ccccc3c2=O)C1C (stereo not given)	none
CCN(/N=C/C=C/c1ccccc1)c1cc(=O)n(C)c(=O)[nH]1	HSF-1 act 69.2
COc1ccccc1C(=O)Nn1c(C2CCC2)nc2ccccc2c1=O	T cruzi repl 55.9
O=c1cc(CSc2ccc(Cl)cc2)nc(-c2ccccn2)[nH]1	HSF-1 act 136.1, T cruzi repl 59.4
O=C(CSc1nc2ccccc2c(=O)n1NC(=O)Cc1ccccc1)NCc1ccccc1	none
Cc1cc(C(=O)N/N=C/c2ccc(C)s2)n[nH]1	none
O=C(CN1CC(=O)Oc2ccccc21)OCC(=O)c1cccc(Br)c1	HSF-1 act 52.9
CCn1c(NCc2cc(Cl)ccc2O)nc2ccccc21	none
COc1ccc2[nH]c(=O)c(CN(CC3CCCO3)C(=S)Nc3ccccc3)cc2c1 (stereo not given)	none
Cc1nc2ccccn2c1-c1ccnn1S(=O)(=O)c1ccc(F)cc1	HSF1 inhib -66.7
O=C(CCc1nnc(CCCCc2ccccc2)o1)NCCN1CCCCC1=O	HSF-1 act 58
COc1cc(-c2nnc(CSc3nnc(Nc4ccc(C(C)C)cc4)s3)o2)cc(OC)c1OC	HSF-1 act 55.6
CCOc1ccc(C(=O)NNC(=O)c2cc(S(=O)(=O)N3CCOCC3)ccc2Cl)cc1	none (no result: HSF-1 act, HSF1 inhib, GPR7 antagonist, T cruzi repl)
CC(=O)c1sc(NC(=O)c2ccc3c(c2)OCO3)nc1C	none
COc1cc(/C=C2/NC(=O)N(Cc3ccccc3F)C2=O)ccc1O	HSF-1 act 107
Cc1cccc(NC(=O)CSc2cc(C)c(C#N)c3nc4ccccc4n23)c1	HSF-1 act 416.7
COc1cc(NC(=O)CN(C)S(=O)(=O)c2ccc(-c3ccc(=O)[nH]n3)s2)cc(OC)c1	HSF1 inhib -91
Cn1c(C(=O)N2CCc3ccccc3C2)cc2oc3ccccc3c21	HSF-1 act 65.9
CC1=C(C(=O)OC2CCCCC2)C(c2cccnc2)n2nnnc2N1 (stereo not given)	T cruzi repl 59
NNc1nnc2c3cc(F)ccc3n(CCc3ccccc3)c2n1	HSF1 inhib inconclusive
N=c1sccn1CC(=O)Nc1cc(Cl)ccc1Oc1ccccc1	HSF-1 act 79.4
COc1ccc(CCn2c(N3CCOCC3)nc3c2c(=O)[nH]c(=O)n3C)cc1	none
O=C(CCc1nnc(-c2ccsc2)o1)N1CCc2c(Cl)cccc2C1	none
O=C(Nc1ccc(C(=O)O)cc1)/C(=C\c1ccc([N+](=O)[O-])cc1)NC(=O)c1ccc(Br)cc1	none
CCC(C)NC(=O)c1cn(CC)c2ccc(S(=O)(=O)N3CCCCCC3)cc2c1=O (stereo not given)	none
CCOc1ccc(N2CC(C(=O)Nc3ccc4c(c3)OCCO4)CC2=O)cc1 (stereo not given)	HSF1 inhib -65
COc1ccc(C(CNC(=O)C(=O)NC2CCCCC2)N2CCN(C)CC2)cc1 (stereo not given)	none (no result: GPR7 antagonist)
Cn1c2ccccc2c2ncn(CCC3=CCCCC3)c(=O)c21	HSF-1 act 61
CCCc1cc(=O)oc2c3c(cc(OCC(=O)N[C@@H](CSC)C(=O)O)c12)OC(C)(C)CC3	none
Nc1c(C(=O)c2ccc(Cl)cc2)sc2nc3c(cc12)CCC3	HSF-1 act 51
COc1ccc(N2C(=O)CC(NNc3nc4ccccc4s3)C2=O)cc1 (stereo not given)	HSF-1 act 113.7
O=C(Nc1ccc(Cl)cc1)N(Cc1cccnc1)Cc1ccco1	T cruzi repl 60.9
